{
  "source": "ChEMBL document CHEMBL1140766",
  "about": "“SAR of a series of anti-HSV-1 acridone derivatives, and a rational acridone-based design of a new anti-HSV-1 3H-benzo[b]pyrazolo[3,4-h]-1,6-naphthyridine series” (Bioorg Med Chem, 2008)",
  "key": {"Human alphaherpesvirus 1 [1]": {"system": "Human alphaherpesvirus 1", "test": "Antiviral activity against acyclovir-resistant HSV1 AR29 replication in Vero cells at 50 uM after 72 hrs", "assay_type": "functional", "conditions": "for inhibition at 50 µM: Human alphaherpesvirus 1, AR29, Vero", "in_short": "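Confluent Vero monolayers (DMEM, 5% FCS, 37 C, 5% CO2) infected with HSV-1 AR-29 at m.o.i. 1, 0.1, 0.01 or 0.001 for 1 h at 37 C. Cells were PBS-washed, then given medium with or without compound at 50 µM. At 72 h, titer was read as TCID50/mL by end-point dilution (Reed–Muench). % inhibition came from treated versus mock-treated infected titers. Acyclovir 50 µM served as control. Duplicates, ≥3 experiments.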"}, "Human alphaherpesvirus 1 [2]": {"system": "Human alphaherpesvirus 1", "test": "Antiviral activity against acyclovir-resistant HSV1 AR29 replication in Vero cells after 72 hrs", "assay_type": "functional", "conditions": "for pEC50: Human alphaherpesvirus 1, AR29, Vero, read-out: ED50 (the source's name)"}, "[3]": {"test": "Cytotoxicity against african green monkey Vero cells assessed as cell viability after 72 hrs by MTT assay", "assay_type": "cell-based", "conditions": "chlorocebus sabaeus"}, "Human alphaherpesvirus 1 [4]": {"system": "Human alphaherpesvirus 1", "test": "Antiviral activity against acyclovir-resistant HSV1 AR29 replication in Vero cells at >50 uM after 72 hrs", "assay_type": "functional"}},
  "note": "pEC50: −log10 of the molar value. Active and inactive are the calls of the source. No cut-off for these calls is given here.",
  "data": [
    {"smiles": "Cc1nn(-c2ccccc2)c2ncc3c(Cl)c4ccccc4nc3c12", "values": [
      {"measurement": "inhibition at 50 µM", "setting": "Human alphaherpesvirus 1 [1]", "value": 70, "unit": "%"}
    ]},
    {"smiles": "COc1cccc2c(O)c3c(O)cc(O)cc3nc12", "values": [
      {"measurement": "pEC50", "setting": "Human alphaherpesvirus 1 [2]", "value": 5.66}
    ]},
    {"smiles": "O=c1c2ccccc2[nH]c2c1cnc1c2cnn1-c1ccccc1", "values": [
      {"measurement": "inhibition at 50 µM", "setting": "Human alphaherpesvirus 1 [1]", "value": 74, "unit": "%"},
      {"measurement": "CC50 at 72 h", "setting": "[3]", "value": 640, "unit": "µM"}
    ]},
    {"smiles": "Cc1nn(-c2ccccc2)c2ncc3c(Cl)c4cccc(Cl)c4nc3c12", "values": [
      {"measurement": "inhibition at 50 µM", "setting": "Human alphaherpesvirus 1 [1]", "value": 100, "unit": "%"}
    ]},
    {"smiles": "O=c1c2cccc(Cl)c2[nH]c2cc(O)cc(O)c12", "values": [
      {"measurement": "pEC50", "setting": "Human alphaherpesvirus 1 [2]", "value": 5.40}
    ]},
    {"smiles": "COc1ccc2nc3c(cnc4c3cnn4-c3ccccc3)c(Cl)c2c1", "values": [
      {"measurement": "inhibition at 50 µM", "setting": "Human alphaherpesvirus 1 [1]", "value": 68, "unit": "%"},
      {"measurement": "CC50 at 72 h", "setting": "[3]", "value": 640, "unit": "µM"}
    ]},
    {"smiles": "Cc1ccc2nc3c(cnc4c3c(C)nn4-c3ccccc3)c(Cl)c2c1", "values": [
      {"measurement": "Activity", "setting": "Human alphaherpesvirus 1 [1]", "value": "inactive"}
    ]},
    {"smiles": "O=c1c2cccc(Cl)c2[nH]c2cc3ccccc3c(O)c12", "values": [
      {"measurement": "Activity", "setting": "Human alphaherpesvirus 1 [2]", "value": "inactive"}
    ]},
    {"smiles": "Cc1cccc2c(O)c3c(O)cc(O)cc3nc12", "values": [
      {"measurement": "pEC50", "setting": "Human alphaherpesvirus 1 [2]", "value": 5.10}
    ]},
    {"smiles": "Cc1cccc2c(Cl)c3cnc4c(c(C)nn4-c4ccccc4)c3nc12", "values": [
      {"measurement": "inhibition at 50 µM", "setting": "Human alphaherpesvirus 1 [1]", "value": 66, "unit": "%"},
      {"measurement": "CC50 at 72 h", "setting": "[3]", "value": 640, "unit": "µM"}
    ]},
    {"smiles": "Cc1ccc2nc3c(cnc4c3cnn4-c3ccccc3)c(Cl)c2c1", "values": [
      {"measurement": "inhibition at 50 µM", "setting": "Human alphaherpesvirus 1 [1]", "value": 82, "unit": "%"},
      {"measurement": "CC50 at 72 h", "setting": "[3]", "value": 640, "unit": "µM"}
    ]},
    {"smiles": "O=c1c2ccccc2[nH]c2cc(O)cc(O)c12", "values": [
      {"measurement": "pEC50", "setting": "Human alphaherpesvirus 1 [2]", "value": 4.35}
    ]},
    {"smiles": "Cc1ccc2[nH]c3c(cnc4c3cnn4-c3ccccc3)c(=O)c2c1", "values": [
      {"measurement": "inhibition at 50 µM", "setting": "Human alphaherpesvirus 1 [1]", "value": 92, "unit": "%"},
      {"measurement": "CC50 at 72 h", "setting": "[3]", "value": 640, "unit": "µM"}
    ]},
    {"smiles": "Nc1nc2c(ncn2COCCO)c(=O)[nH]1", "note": "[ACYCLOVIR]", "values": [
      {"measurement": "CC50 at 72 h", "setting": "[3]", "value": 126, "unit": "µM"}
    ]},
    {"smiles": "O=c1c2cc(Cl)ccc2[nH]c2cc(O)cc(O)c12", "values": [
      {"measurement": "pEC50", "setting": "Human alphaherpesvirus 1 [2]", "value": 4.80}
    ]},
    {"smiles": "Cc1nn(-c2ccccc2)c2ncc3c(Cl)c4cc(Cl)ccc4nc3c12", "values": [
      {"measurement": "inhibition at 50 µM", "setting": "Human alphaherpesvirus 1 [1]", "value": 39, "unit": "%"},
      {"measurement": "CC50 at 72 h", "setting": "[3]", "value": 640, "unit": "µM"}
    ]},
    {"smiles": "O=c1c2c(O)cc(O)cc2[nH]c2cccc(Cl)c12", "values": [
      {"measurement": "pEC50", "setting": "Human alphaherpesvirus 1 [2]", "value": 5.00}
    ]},
    {"smiles": "Cc1cc(O)c2c(=O)c3cccc(Cl)c3[nH]c2c1", "values": [
      {"measurement": "Activity", "setting": "Human alphaherpesvirus 1 [2]", "value": "inactive"}
    ]},
    {"smiles": "COc1cc(O)c2c(=O)c3cccc(Cl)c3[nH]c2c1", "values": [
      {"measurement": "pEC50", "setting": "Human alphaherpesvirus 1 [2]", "value": "< 4.30"},
      {"measurement": "Inhibition", "setting": "Human alphaherpesvirus 1 [4]", "value": 6, "unit": "%"}
    ]},
    {"smiles": "O=c1c2ccc(Cl)cc2[nH]c2cc(O)cc(O)c12", "values": [
      {"measurement": "pEC50", "setting": "Human alphaherpesvirus 1 [2]", "value": 5.00}
    ]}
  ]
}
